According to ChEMBL document CHEMBL3588805, “Characterization and Biological Activities of Ocellatin Peptides from the Skin Secretion of the Frog Leptodactylus pustulatus” (J Nat Prod, 2015):
Converted amounts (≈) assume the structure as drawn. The source made the active and inactive calls. The calls are words filed in the database; no cut-off is given here. Where a SMILES comes first, the peptide text is derived from it.

Columns and labels:
[1] = test system: Salmonella enterica; experiment: Antibacterial activity against Salmonella choleraesuis ATCC 14028 assessed as inhibition of visible bacterial growth incubated at 37 degC for 24 hrs by CLSI protocol based method; assay type: functional; settings: ATCC 14028, 24 h
Method in brief: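 Strain grown at 37 °C in Mueller-Hinton broth to log phase (1 × 10^8 CFU/mL). Broth microdilution per CLSI (2012) with 2-fold peptide dilutions in Mueller-Hinton broth, 6.25–800 μg/mL, final inoculum 5 × 10^5 CFU/mL. Incubated 24 h, 37 °C, aerobic. MIC is the lowest concentration giving absorbance below 0.05 at 600 nm. Meropenem control. Triplicate, two independent experiments.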

[2] = test system: Klebsiella pneumoniae; experiment: Antibacterial activity against Klebsiella pneumoniae ATCC 700603 assessed as inhibition of visible bacterial growth incubated at 37 degC for 24 hrs by CLSI protocol based method; assay type: functional; settings: ATCC 700603, 24 h
Method in brief: (§1)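 Broth microdilution per CLSI 2012. Strains grown at 37 °C in Mueller-Hinton broth to log phase (1 × 10^8 CFU/mL). Peptide 2-fold serial dilutions, 6.25–800 μg/mL, in Mueller-Hinton broth; final inoculum 5 × 10^5 CFU/mL per well. Aerobic incubation 24 h at 37 °C. MIC is the lowest concentration with no visible growth (A600 < 0.05). Meropenem control for Gram-negatives, oxacillin for S. aureus. Triplicate, two independent experiments.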

[3] = test system: Staphylococcus aureus; experiment: Antibacterial activity against Staphylococcus aureus […] assessed as inhibition of visible bacterial growth incubated at 37 degC for 24 hrs by CLSI protocol based method; assay type: functional; method in brief: as §1
[4] = Toxicity in human RBC assessed as induction of hemolysis at antibacterial MIC (Escherichia coli ATCC 25922) incubated for 1 hr at 37 degC; assay type: cell-based, Erythrocyte; settings: human red blood cells (RBC), read-out: Activity
Method in brief: (§2)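 Human RBCs collected in EDTA (1.8 mg/mL), washed three times, resuspended in 0.85% saline, mixed with an equal volume of peptide solution (100–800 μg/mL). 1 h at 37 °C, centrifuged at 10000g for 1 min, supernatant absorbance read at 550 nm. Saline and 0.1% (v/v) Triton X as 0 and 100% controls. % hemolysis = (A peptide − A saline)/(A Triton − A saline) × 100.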

[5] = test system: Escherichia coli; experiment: Antibacterial activity against Escherichia coli ATCC 25922 assessed as inhibition of visible bacterial growth incubated at 37 degC for 24 hrs by CLSI protocol based method; assay type: functional; settings: ATCC 25922, 24 h; method in brief: as §1
[6] = Cytotoxicity against mouse NIH/3T3 cells at antibacterial MIC (Escherichia coli ATCC 25922) assessed as reduction in cell index incubated for 60 hrs; assay type: cell-based; settings: nih3t3, 60 h
[7] = Toxicity in human RBC assessed as induction of hemolysis at 800 ug/mL incubated for 1 hr at 37 degC; assay type: cell-based, Erythrocyte; settings: human red blood cells (RBC), read-out: Activity; method in brief: as §2
[8] = test system: Escherichia coli; experiment: Induction of cell envelope morphological changes in Escherichia coli ATCC 25922 at 190 uM incubated for 24 hrs by atomic force microscopy; assay type: functional, organism-based
[9] = test system: Escherichia coli; experiment: Induction of morphological changes in Escherichia coli ATCC 25922 assessed as cell structural perturbation at 190 uM incubated for 24 hrs by atomic force microscopy; assay type: functional, organism-based
[10] = test system: Escherichia coli; experiment: Induction of morphological changes in Escherichia coli ATCC 25922 assessed as cell shape changes release at 190 uM incubated for 24 hrs by atomic force microscopy; assay type: functional, organism-based
[11] = test system: Escherichia coli; experiment: Induction of morphological changes in Escherichia coli ATCC 25922 assessed as cell cytoplasmic content release at 190 uM incubated for 24 hrs by atomic force microscopy; assay type: functional, organism-based
[12] = test system: Escherichia coli; experiment: Induction of morphological changes in Escherichia coli ATCC 25922 assessed as reduction in number of pili at 190 uM incubated for 24 hrs by atomic force microscopy; assay type: functional, organism-based

| SMILES | MIC [1] | MIC [2] | MIC [3] | hemolysis at 1 h [4] | MIC [5] | Activity [6] | hemolysis at 1 h, 800 ug/mL [7] | Activity [8] | Activity [9] | Activity [10] | Activity [11] | Activity [12] |
| --- | --- | --- | --- | --- | --- | --- | --- | --- | --- | --- | --- | --- |
| CC[C@H](C)[C@H](NC(=O)[C@H](CC(C)C)NC(=O)[C@H](CCC(N)=O)NC(=O)[C@H](CCCCN)NC(=O)CNC(=O)[C@H](C)NC(=O)CNC(=O)[C@H](CCCCN)NC(=O)[C@@H](NC(=O)[C@@H](NC(=O)[C@H](CC(=O)O)NC(=O)[C@H](Cc1ccccc1)NC(=O)[C@@H](NC(=O)CN)C(C)C)[C@@H](C)CC)[C@@H](C)CC)C(=O)N[C@@H](C)C(=O)N[C@@H](Cc1cnc[nH]1)C(=O)N[C@@H](C)C(=O)N[C@@H](CCSC)C(=O)N[C@@H](CCC(=O)O)C(=O)N[C@@H](CCCCN)C(=O)N[C@H](C(=O)N[C@@H](C)C(=O)N[C@@H](CCC(=O)O)C(=O)N[C@@H](CCCCN)C(=O)N[C@H](C(=O)NCC(=O)N[C@@H](CC(C)C)C(=O)N[C@@H](CC(N)=O)C(=O)N[C@@H](CCCCN)C(=O)N[C@@H](CC(=O)O)C(=O)NCC(=O)N[C@@H](CC(N)=O)C(=O)O)C(C)C)[C@@H](C)CC (H-GVFDIIKGAGKQLIAHAMEKIAEKVGLNKDGN-OH) | > 240 µM | > 240 µM | > 240 µM | 0% | 120 µM (≈ 404 µg/mL) | Non-toxic | 0.69% |  |  |  |  |  |
| CC[C@H](C)[C@H](NC(=O)[C@H](CCCCN)NC(=O)CNC(=O)[C@H](CCSC)NC(=O)[C@H](C)NC(=O)[C@H](Cc1cnc[nH]1)NC(=O)[C@H](C)NC(=O)[C@@H](NC(=O)[C@H](CC(C)C)NC(=O)[C@H](CCC(N)=O)NC(=O)[C@H](CCCCN)NC(=O)CNC(=O)[C@H](C)NC(=O)CNC(=O)[C@H](CCCCN)NC(=O)[C@@H](NC(=O)[C@@H](NC(=O)[C@H](CC(=O)O)NC(=O)[C@H](Cc1ccccc1)NC(=O)[C@@H](NC(=O)CN)C(C)C)[C@@H](C)CC)[C@@H](C)CC)[C@@H](C)CC)C(=O)N[C@@H](C)C(=O)N[C@@H](CCC(=O)O)C(=O)N[C@@H](CCCCN)C(=O)N[C@H](C(N)=O)C(C)C (H-GVFDIIKGAGKQLIAHAMGKIAEKV-NH2) | 310 µM (≈ 804 µg/mL) | 310 µM (≈ 804 µg/mL) | > 310 µM | 0.19% | 80 µM (≈ 208 µg/mL) | Non-toxic | 4.29% |  |  |  |  |  |
| CC[C@H](C)[C@H](NC(=O)[C@H](CCCCN)NC(=O)CNC(=O)[C@H](CCSC)NC(=O)[C@H](C)NC(=O)[C@H](Cc1cnc[nH]1)NC(=O)[C@H](C)NC(=O)[C@@H](NC(=O)[C@H](CC(C)C)NC(=O)[C@H](CCC(N)=O)NC(=O)[C@H](CCCCN)NC(=O)CNC(=O)[C@H](C)NC(=O)CNC(=O)[C@H](CCCCN)NC(=O)[C@@H](NC(=O)[C@@H](NC(=O)[C@H](CC(=O)O)NC(=O)[C@H](Cc1ccccc1)NC(=O)[C@@H](NC(=O)CN)C(C)C)[C@@H](C)CC)[C@@H](C)CC)[C@@H](C)CC)C(=O)N[C@@H](C)C(=O)N[C@@H](CCC(=O)O)C(=O)N[C@@H](CCCCN)C(=O)N[C@H](C(=O)NCC(=O)N[C@@H](CC(C)C)C(=O)N[C@@H](CC(N)=O)C(=O)N[C@@H](CCCCN)C(=O)N[C@@H](CC(=O)O)C(=O)NCC(=O)N[C@@H](CC(N)=O)C(=O)O)C(C)C (H-GVFDIIKGAGKQLIAHAMGKIAEKVGLNKDGN-OH) | 240 µM (≈ 791 µg/mL) | > 240 µM | 240 µM (≈ 791 µg/mL) | 0.06% | 60 µM (≈ 198 µg/mL) | Non-toxic | 13.7% | Active | Active | Active | Active | Active |
| CC[C@H](C)[C@H](NC(=O)[C@H](CCCCN)NC(=O)CNC(=O)[C@H](CCSC)NC(=O)[C@H](C)NC(=O)[C@H](Cc1cnc[nH]1)NC(=O)[C@H](C)NC(=O)[C@@H](NC(=O)[C@H](CC(C)C)NC(=O)[C@H](CCC(N)=O)NC(=O)[C@H](CCCCN)NC(=O)CNC(=O)[C@H](C)NC(=O)[C@H](CC(=O)O)NC(=O)[C@H](CCCCN)NC(=O)[C@@H](NC(=O)[C@@H](NC(=O)[C@H](CC(=O)O)NC(=O)[C@H](Cc1ccccc1)NC(=O)[C@@H](NC(=O)CN)C(C)C)[C@@H](C)CC)[C@@H](C)CC)C(C)C)C(=O)N[C@@H](C)C(=O)N[C@@H](CCC(=O)O)C(=O)N[C@@H](CCCCN)C(=O)N[C@H](C(N)=O)C(C)C (H-GVFDIIKDAGKQLVAHAMGKIAEKV-NH2) | > 300 µM | > 300 µM | > 300 µM | 1.98% | 300 µM (≈ 791 µg/mL) | Non-toxic | 1.98% |  |  |  |  |  |
| CC[C@H](C)[C@H](NC(=O)[C@H](C)NC(=O)[C@H](Cc1cnc[nH]1)NC(=O)[C@H](C)NC(=O)[C@@H](NC(=O)[C@H](CC(C)C)NC(=O)[C@H](CC(=O)O)NC(=O)[C@H](CCCCN)NC(=O)CNC(=O)[C@H](C)NC(=O)CNC(=O)[C@H](CCCCN)NC(=O)[C@@H](NC(=O)[C@@H](NC(=O)[C@H](CC(=O)O)NC(=O)[C@@H](NC(=O)[C@@H](NC(=O)CN)C(C)C)[C@@H](C)CC)[C@@H](C)CC)[C@@H](C)CC)[C@@H](C)CC)C(=O)NCC(=O)N[C@@H](CCCCN)C(=O)N[C@@H](CC(C)C)C(=O)N[C@@H](C)C(=O)N[C@@H](CCC(=O)O)C(=O)N[C@@H](CCCCN)C(=O)N[C@H](C(N)=O)C(C)C (H-GVIDIIKGAGKDLIAHAIGKLAEKV-NH2) | > 320 µM | > 320 µM | > 320 µM | 0.69% | 320 µM (≈ 809 µg/mL) | Non-toxic | 0.69% |  |  |  |  |  |
| CC[C@H](C)[C@H](NC(=O)[C@H](CCCCN)NC(=O)CNC(=O)[C@H](CCSC)NC(=O)[C@H](C)NC(=O)[C@H](Cc1cnc[nH]1)NC(=O)[C@H](C)NC(=O)[C@@H](NC(=O)[C@H](CC(C)C)NC(=O)[C@H](CCC(N)=O)NC(=O)[C@H](CCCNC(=N)N)NC(=O)CNC(=O)[C@H](C)NC(=O)[C@H](CC(=O)O)NC(=O)[C@H](CCCCN)NC(=O)[C@@H](NC(=O)[C@@H](NC(=O)[C@H](CC(=O)O)NC(=O)[C@H](Cc1ccccc1)NC(=O)[C@@H](NC(=O)CN)C(C)C)[C@@H](C)CC)[C@@H](C)CC)C(C)C)C(=O)N[C@@H](C)C(=O)N[C@@H](CCC(=O)O)C(=O)N[C@@H](CCCCN)C(=O)N[C@H](C(N)=O)C(C)C (H-GVFDIIKDAGRQLVAHAMGKIAEKV-NH2) | > 300 µM | > 300 µM | > 300 µM | 4.05% | 300 µM (≈ 800 µg/mL) | Non-toxic | 4.05% |  |  |  |  |  |
| CC[C@H](C)[C@H](NC(=O)[C@H](CCCCN)NC(=O)CNC(=O)[C@H](CCSC)NC(=O)[C@H](C)NC(=O)[C@H](CCCNC(=N)N)NC(=O)[C@H](C)NC(=O)[C@@H](NC(=O)[C@H](CC(C)C)NC(=O)[C@H](CCC(N)=O)NC(=O)[C@H](CCCCN)NC(=O)CNC(=O)[C@H](C)NC(=O)CNC(=O)[C@H](CCCCN)NC(=O)[C@@H](NC(=O)[C@@H](NC(=O)[C@H](CC(=O)O)NC(=O)[C@H](Cc1ccccc1)NC(=O)[C@@H](NC(=O)CN)C(C)C)[C@@H](C)CC)[C@@H](C)CC)[C@@H](C)CC)C(=O)N[C@@H](C)C(=O)N[C@@H](CCC(=O)O)C(=O)N[C@@H](CCCCN)C(=O)N[C@H](C(=O)NCC(=O)N[C@@H](CC(C)C)C(=O)N[C@@H](CC(N)=O)C(=O)N[C@@H](CCCCN)C(=O)N[C@@H](CC(=O)O)C(=O)NCC(=O)N[C@@H](CC(N)=O)C(=O)O)C(C)C (H-GVFDIIKGAGKQLIARAMGKIAEKVGLNKDGN-OH) | 240 µM (≈ 795 µg/mL) | 240 µM (≈ 795 µg/mL) | 240 µM (≈ 795 µg/mL) | 0% | 60 µM (≈ 199 µg/mL) | Non-toxic | 8.09% |  |  |  |  |  |
| CC[C@H](C)[C@H](NC(=O)[C@H](CCCCN)NC(=O)CNC(=O)[C@@H](NC(=O)[C@H](C)NC(=O)[C@H](Cc1cnc[nH]1)NC(=O)[C@H](C)NC(=O)[C@@H](NC(=O)[C@H](CC(C)C)NC(=O)[C@H](CCC(N)=O)NC(=O)[C@H](CCCCN)NC(=O)CNC(=O)[C@H](C)NC(=O)[C@H](CC(=O)O)NC(=O)[C@H](CCCCN)NC(=O)[C@@H](NC(=O)[C@@H](NC(=O)[C@H](CC(=O)O)NC(=O)[C@H](Cc1ccccc1)NC(=O)[C@@H](NC(=O)CN)C(C)C)[C@@H](C)CC)[C@@H](C)CC)C(C)C)[C@@H](C)O)C(=O)N[C@@H](C)C(=O)N[C@@H](CCC(=O)O)C(=O)N[C@@H](CCCCN)C(=O)N[C@H](C(N)=O)C(C)C (H-GVFDIIKDAGKQLVAHATGKIAEKV-NH2) | > 310 µM | > 310 µM | > 310 µM | 0% | > 310 µM | Non-toxic | 0% |  |  |  |  |  |
